# Assays:
# P388 [1] = experiment: In vitro cytotoxicity against murine P388 doxorubicin resistant leukemia cell line; assay type: functional, cell-based; conditions: Mus musculus
# Method in brief: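 P388/Dox cells grown in RPMI 1640 with 10% foetal calf serum, 2-mercaptoethanol, L-glutamine and antibiotics, with doxorubicin 1 μg/mL kept in the medium. Seeded at 1×10^5 cells/mL and exposed 96 h to a range of taxoid concentrations, quadruplicate points. Neutral red 0.02% added for 16 h, cells lysed in 1% SDS, OD read at 540 and 346 nm. IC50 = 50% growth inhibition, from three separate experiments.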
# P388 [2] = experiment: In vitro cytotoxicity against murine P388 leukemia cell line; assay type: functional, cell-based; conditions: Mus musculus
# Method in brief: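 P388 cells kept in RPMI 1640 with 10% foetal calf serum, 10 μM 2-mercaptoethanol, 2 mM L-glutamine and penicillin/streptomycin. Seeded at 1×10^5 cells/mL and grown 96 h with various taxoid concentrations, each in quadruplicate. Viability read by 16 h neutral red (0.02%) uptake, SDS lysis and OD at 540 and 346 nm. IC50 for 50% growth inhibition taken from three separate experiments.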
# [3] = Ratio of inhibition of the rate of microtubule disassembly by the compound to that of paclitaxel; assay type: functional
# Method in brief: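 Porcine brain tubulin, MAP-depleted on phosphocellulose, used at 9 μM in MES pH 6.8 buffer with glycerol, 6 mM MgCl2 and 1 mM GTP. Taxoid in ethanol (0.1–5 μM) was added, tubulin polymerized 30 min at 37 °C, then cooled to 6 °C. Depolymerization rate was taken from the turbidity (350 nm) decline slope. The IC50 for 50% rate decrease was divided by the paclitaxel IC50.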
Structure (SMILES),IC50 (P388 [1]),IC50 (P388 [2]),IC50 ratio [3]
CC(=O)O[C@@]12CO[C@@H]1C[C@H](O)[C@@]1(C)C(=O)[C@H](O)C3=C(C)[C@@H](OC(=O)[C@H](O)[C@@H](NC(=O)OC(C)(C)C)c4ccccc4)C[C@@](O)([C@@H](OC(=O)c4ccccc4)[C@H]21)C3(C)C.O.O.O [DOCETAXEL],1.5 µg/mL,0.008 µg/mL,0.7
CC(=O)O[C@@]12CO[C@@H]1C[C@H](O)[C@@]1(C)C(=O)[C@H](O)C3=C(C)[C@@H](OC(=O)[C@H](O)C(NC(=O)OC(C)(C)C)C4CCCCC4)C[C@@](O)([C@@H](OC(=O)c4ccccc4)C12)C3(C)C (stereo not given in full),3.1 µg/mL,0.063 µg/mL,0.72
CC(=O)O[C@@]12CO[C@@H]1C[C@H](O)[C@@]1(C)C(=O)[C@H](O)C3=C(C)[C@@H](OC(=O)[C@H](O)C(NC(=O)OC(C)(C)C)c4ccccc4)C[C@@](O)([C@@H](OC(=O)C4CCCCC4)C12)C3(C)C (stereo not given in full),6.3 µg/mL,0.09 µg/mL,0.85
CC(=O)O[C@@]12CO[C@@H]1C[C@H](O)[C@@]1(C)C(=O)[C@H](O)C3=C(C)[C@@H](OC(=O)[C@H](O)C(NC(=O)OC(C)(C)C)C4CCCCC4)C[C@@](O)([C@@H](OC(=O)C4CCCCC4)C12)C3(C)C (stereo not given in full),3.6 µg/mL,0.076 µg/mL,2
CC(=O)O[C@H]1C(=O)[C@@]2(C)C([C@H](OC(=O)C3CCCCC3)[C@]3(O)C[C@H](OC(=O)[C@H](O)C(NC(=O)c4ccccc4)c4ccccc4)C(C)=C1C3(C)C)[C@]1(OC(C)=O)CO[C@@H]1C[C@@H]2O (stereo not given in full),7.5 µg/mL,0.45 µg/mL,1.7
